Our source for the pKB and pKb values is ChEMBL document CHEMBL1127523, “Design and synthesis of side-chain conformationally restricted phenylalanines and their use for structure-activity studies on tachykinin NK-1 receptor” (J Med Chem, 1994).

The term pKB denotes −log10 of the KB, conventionally taken in molar units. One may read the pKb as the negative decadic logarithm of the Kb, by convention in mol/L.

Starred links: 1 amine or outer side, 2 acyl side, 3 side chain; linkers in the order of their positions; H or OH if unused. Non-standard residues stand in square brackets, D forms with d. Residues, ends and D or L forms follow the SMILES beside them. Gly(9-fluorenyl) = N[C@H](C(=O)O)C1c2ccccc2-c2ccccc21; X1 = O=C([C@@H](N[*:1])C1CCc2ccccc21)[*:2]; Dip = N[C@H](C(=O)O)C(c1ccccc1)c1ccccc1

Format in all cases: functional
Experiment [1] is filed under the species Cavia porcellus. Put plainly: (§1) pKB value of compound was determined in presence of antagonist RP-67580 at conc. of 10e-7 M. Summed up: (§2)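 Guinea pig ileum strips (1 cm, terminal portion, males 300–400 g) in oxygenated Tyrode at 37 °C, 1 g tension. Agonist added cumulatively, doubling bath concentration at each steady response. Antagonist RP-67,580, one concentration (10⁻⁷ M), preincubated 5 min before first agonist addition. pKB = log(dose ratio − 1) − log([antagonist]); three independent determinations.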

The species entered for experiment [2] is Cavia porcellus. Description: pKb value of compound was determined in presence of antagonist RP-67580 at conc. of 10e-7 M. The gist of the method: as §2
The species entered for experiment [3] is Cavia porcellus. The experiment is described as §1. The source holds these as a separate data set.

Regarding `CSCC[C@H](NC(=O)[C@H](CC(C)C)NC(=O)[C@@H]1CCCN1C(=O)[C@@H](NC(=O)[C@H](Cc1ccccc1)NC(=O)[C@H](CCC(N)=O)NC(=O)[C@H](CCC(N)=O)NC(=O)[C@@H]1CCCN1C(=O)[C@H](CCCCN)NC(=O)[C@@H]1CCCN1C(=O)[C@@H](N)CCCN=C(N)N)C(c1ccccc1)c1ccccc1)C(N)=O` (H-RPKPQQF[Dip]PLM-NH2), the pKB in the experiment listed under Cavia porcellus [1] stood at 7.25.

`CSCC[C@H](NC(=O)[C@H](CC(C)C)NC(=O)CNC(=O)[C@@H](NC(=O)[C@@H](NC(=O)[C@H](CCC(N)=O)NC(=O)[C@H](CCC(N)=O)NC(=O)[C@@H]1CCCN1C(=O)[C@H](CCCCN)NC(=O)[C@@H]1CCCN1C(=O)[C@@H](N)CCCN=C(N)N)C1CCc2ccccc21)C1c2ccccc2-c2ccccc21)C(N)=O` (stereo partly specified) (H-RPKPQQ[X1][Gly(9-fluorenyl)]GLM-NH2): in the experiment listed under Cavia porcellus [2], the negative logarithm of the Kb (pKb) is 7.1.

In the case of `CSCC[C@H](NC(=O)[C@H](CC(C)C)NC(=O)CNC(=O)[C@H](Cc1ccccc1)NC(=O)[C@@H](NC(=O)[C@H](CCC(N)=O)NC(=O)[C@H](CCC(N)=O)NC(=O)[C@@H]1CCCN1C(=O)[C@H](CCCCN)NC(=O)[C@@H]1CCCN1C(=O)[C@@H](N)CCCN=C(N)N)[C@@H]1CCc2ccccc21)C(N)=O`, in the experiment filed under Cavia porcellus [3], the pKb stood at 7.06.

As to `CSCC[C@H](NC(=O)[C@H](CC(C)C)NC(=O)CNC(=O)[C@H](Cc1ccccc1)NC(=O)[C@H](CCc1ccccc1)NC(=O)[C@H](CCC(N)=O)NC(=O)[C@H](CCC(N)=O)NC(=O)[C@@H]1CCCN1C(=O)[C@H](CCCCN)NC(=O)[C@@H]1CCCN1C(=O)[C@@H](N)CCCN=C(N)N)C(N)=O`, the pKb in the experiment filed under Cavia porcellus [3] came to 7.25.

For `CSCC[C@H](NC(=O)[C@H](CC(C)C)NC(=O)CNC(=O)[C@H](Cc1ccccc1)NC(=O)/C(=C\c1ccccc1)NC(=O)[C@H](CCC(N)=O)NC(=O)[C@H](CCC(N)=O)NC(=O)[C@@H]1CCCN1C(=O)[C@H](CCCCN)NC(=O)[C@@H]1CCCN1C(=O)[C@@H](N)CCCN=C(N)N)C(N)=O`, the pKb in the experiment filed under Cavia porcellus [3] turned out to be 7.15.

`CSCC[C@H](NC(=O)[C@H](CC(C)C)NC(=O)CNC(=O)[C@@H](NC(=O)[C@H](Cc1ccccc1)NC(=O)[C@H](CCC(N)=O)NC(=O)[C@H](CCC(N)=O)NC(=O)[C@@H]1CCCN1C(=O)[C@H](CCCCN)NC(=O)[C@@H]1CCCN1C(=O)[C@@H](N)CCCN=C(N)N)C(c1ccccc1)c1ccccc1)C(N)=O`: the pKb in the experiment filed under Cavia porcellus [3] came out at 6.9.
